Assay [1] in a line: growth inhibition of highly fluconazole-resistant C. albicans, dose response, CaCi-17 strain, retest, dry powder, set 3 (AID 623982). The conditions noted are these: C. albicans CaCi-17 growth, Alamar Blue fluorescence, 48 h; at 3 µM (top of the series). A digest of the protocol:
(§1)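 Medium – buffered RPMI · Read-out – growth inhibition indicated by fluorescence signal loss · Benchmarks – amphotericin B at 10 µM as positive control · Times – 48 h exposure, 37 °C, humidified, static · Technique – Alamar Blue fluorescence, 2 h dye incubation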
A general note: Resazurin is reduced to fluorescent resorufin, in cell work by metabolically active cells.

Assay [2] concerns C. albicans CaCi-17 growth, Alamar Blue fluorescence, 48 h. The assay is described as above. A digest of the protocol:
as §1

The term AC50 denotes the concentration at which the activity in the assay is half-maximal.

Each structure is given as a SMILES string. “And” between values parts separate entries of the source, which are not always exact repeats. Equal entries are not always repeated. The source made the active and inactive calls.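 The calls were made as follows: active = compounds cutting fungal growth signal with fitted half-effect dose at most twice the top valid dose; inconclusive = flat curve at 30 to 70% inhibition, or poor fit; inactive = the rest.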

As to `CCOC(=O)N1C(=O)C2(CCCCC2)N(c2ccc(C)cc2)C1=S`, the activity change, negative = inhibition in assay [1] is 100% (inactive) and 85.9% (inactive). Same read-out and setting: as for `CCOC(=O)N1C(=O)C2(CCCCC2)N(c2ccccc2)C1=S`, the figure is 104% (inactive). With `CCOC(=O)N1C(=O)C2(CCCCC2)N(c2ccc(F)cc2)C1=S`, the AC50 in assay [2] was 783 nM. Still for that read-out and setting: to `CC1/C=C/C=C\C=C\C=C\C=C\C=C\C=C\C(O[C@H]2OC(C)C(O)C(N)C2O)CC2OC(O)(CC(O)CC(O)C(O)CCC(O)CC(O)CC(=O)OC(C)C(C)C1O)CC(O)C2C(=O)O` (stereo partly specified) belongs 83.8 nM. For the compound `CCOC(=O)N1C(=O)C2(CCCCC2)N(c2cccc(C)c2)C1=S`, the activity change, negative = inhibition in assay [1] is 70.9% (inactive).

On to `C/C=C/[C@@H]1[C@H]2C[C@@H](C)CC[C@@H]2C(C)=C[C@H]1C(=O)c1c(O)c(-c2ccc(O)cc2)c[nH]c1=O`, for which the activity change, negative = inhibition in assay [1] was 54.1% (inactive).

The record behind these values is PubChem BioAssay AID623982 (Broad Institute, 2012).
